From PubChem BioAssay
HTRA1 inh = inhibitors of human serine peptidase HTRA1; AID 504803; inhibition, % at 5.96 µM; actives 0.5% (n = 340,000); recombinant HTRA1, FP-rhodamine activity-based probe, fluorescence polarization; Q92743; in the data active = inhibition above about 36%;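 also: 0% = enzyme with DMSO and 100% = wells lacking enzyme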
Target sequence (Q92743 whole entry, looked up): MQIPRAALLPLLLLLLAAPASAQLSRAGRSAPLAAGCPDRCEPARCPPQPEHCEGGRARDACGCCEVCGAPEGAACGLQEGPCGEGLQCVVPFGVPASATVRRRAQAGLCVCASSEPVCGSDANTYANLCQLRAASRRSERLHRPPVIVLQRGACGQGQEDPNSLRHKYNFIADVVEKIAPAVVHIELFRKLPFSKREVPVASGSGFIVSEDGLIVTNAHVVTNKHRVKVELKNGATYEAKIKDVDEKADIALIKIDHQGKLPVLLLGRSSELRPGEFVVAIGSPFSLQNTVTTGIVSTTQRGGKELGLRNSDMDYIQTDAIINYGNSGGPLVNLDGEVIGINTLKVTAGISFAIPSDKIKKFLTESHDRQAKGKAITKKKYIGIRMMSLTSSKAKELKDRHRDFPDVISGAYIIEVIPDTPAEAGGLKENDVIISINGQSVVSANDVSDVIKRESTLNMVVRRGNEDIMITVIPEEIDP
SIAE inh = inhibitors of human sialic acid acetylesterase SIAE. Q9HAT2. SIAE FP-Rh probe binding, fluorescence polarization. inhibition, % at 9.66 µM. actives 0.69% (n = 370,000);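 active = inhibition above a cutoff: mean of compounds within the control limits plus 3 SD of those, cut at about 17% in these data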;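 also: 0% = plate median of compound wells and 100% = probe without SIAE protein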
ARNT-TACC3 inh = disrupts binding between human ARNT and TACC3; Q9Y6A5; inhibition, % at 9.99 µM; AlphaScreen His-ARNT PAS-B/GST-TACC3 binding, luminescence; TACC3 fragment carries E629A point mutation; actives 0.66% (n = 390,000); AID 623870;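 active = mean inhibition of replicates at least 50% and at least half of replicates each reaching 50%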;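 also: 0% = complete ARNT plus TACC3 wells and 100% = ARNT alone without TACC3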
TCR-CD3 inh = human TCR-CD3 binding inhibition; actives 0.37% (n = 360,000); AID 651800; TAMRA-labeled TCR probe fluorescence, biochemical; inhibition, % at 9.4 µM;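 also: recombinant mutant TCR 2C K166C tagged with TAMRA read by polarization; 0% = receptor in buffer alone and 100% = receptor with positive control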
mABHD4 FP = ABHD4 (mouse) inhibition, primary FP screen | Q8VD66 | purified mABHD4, FP-Rh probe fluorescence polarization | inhibition, % at 8.92 µM | actives 0.54% (n = 370,000) | AID 720543;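 active = inhibition exceeding the mean over every tested compound plus 3 SD, cut at about 30% in these data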;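 also: 0% = plate median of compound wells and 100% = S159A mutant with DMSO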
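system = mouse ABHD4 enzyme, wild type | medium = HEPES pH 7.0, NaCl, Pluronic buffer | also added = FP-Rh probe | incubation = Enzyme–compound pre-incubation 45 min, then probe 60 min, both 25 °C | technique = fluorescence polarization, excitation 525 nm, emission 598 nm, BODIPY TMR filters | controls = S159A mutant high control, sample median low control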
HTRA1 inh conf = confirmation of human HTRA1 inhibitors; shares compounds with HTRA1 inh; actives 66% (n = 1,600); inhibition, % at 5.96 µM; AID 540248; recombinant HTRA1, FP-rhodamine activity-based probe, fluorescence polarization;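 active = mean inhibition over three repeats above a set limit taken from the earlier primary screen, cut at about 37% in these data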;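 also: 0% = HTRA1 with DMSO and 100% = wells lacking HTRA1; inhibitors block probe binding so polarization drops and inhibition rises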
BSA probe FL = BSA probe counter-screen for TCR-CD3 inhibitors; AID 652035; actives 10% (n = 1,200); shares compounds with TCR-CD3 inh; TAMRA-labeled BSA probe fluorescence counterscreen; inhibition, % at 9.4 µM; in the data active = inhibition above about 23%;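 also: 0% = buffer low control and 100% = reference high control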
TCR-CD3 inh conf = confirmation of human TCR-CD3 interaction inhibitors; shares compounds with TCR-CD3 inh; TAMRA-labeled TCR probe fluorescence binding assay; inhibition, % at 9.4 µM; actives 48% (n = 1,200)
ABHD4 confirm = confirmation of mouse ABHD4 inhibitors; purified mABHD4, FP-Rh probe fluorescence polarization; shares compounds with mABHD4 FP; inhibition, % at 8.92 µM; actives 55% (n = 1,800);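 active = mean inhibition across replicates above the hit cutoff set in the primary screen, cut at about 30% in these data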;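 also: 0% = wild-type ABHD4 with DMSO and 100% = catalytically dead S159A mutant with DMSO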
* marks the source's active call; other numbers are inactive results; nt = not tested or not shown; ! = not confirmed by another sample. The list is not random: actives were taken first. Their share in the collection is about 1.8%. Rule as the data show it, unless noted: active = inhibition above about 19%; inactive = the rest.

SMILES | HTRA1 inh | SIAE inh | ARNT-TACC3 inh | TCR-CD3 inh | mABHD4 FP | HTRA1 inh conf | ABHD4 confirm | others
CCNC(=O)[C@H]1[C@H](CO)[C@H]2Cn3c(ccc(C4=CCCC4)c3=O)[C@H]2N1C(=O)C1CC1 | nt | nt | 5 | nt | nt | nt | nt
CCN(CC)c1ccc(/C=N/Nc2ccc(C)cc2)c(O)c1 | 42* | 13 | 11 | 4 | 31* | 20 | 31*
Cc1ccc(S(=O)(=O)Nc2cccc3c2O[C@@H](CN(C)CC2CCCCC2)[C@@H](C)CN([C@H](C)CO)C3=O)cc1 | nt | nt | 6 | nt | nt | nt | nt
CCC(=O)Nc1ccc2c(c1)OC[C@H](C)N(Cc1ccncc1)C[C@@H](C)[C@@H](OC)CN(C)C2=O | nt | nt | -20 | nt | nt | nt | nt
O=C(Nc1ccc2c(c1)[C@H]1C[C@@H](CC(=O)N3CCOCC3)O[C@@H](CO)[C@H]1O2)NC1CCCCC1 | nt | nt | -4 | nt | nt | nt | nt
O=C(CSc1nnc(Nc2ccccc2F)s1)NCc1ccco1 | 0 | 7 | 5 | 3 | 6 | nt | nt
CCOC(=O)C1=C(N)Oc2ccc3ccccc3c2C1c1cccnc1 (stereo unspecified) | -22 | -4 | nt | -2 | -9 | nt | nt
CN(C)c1ccc(N/C=C/C(=O)c2ccccc2)cc1 | 54* | 1 | 11 | 8 | 46* | 5 | -15
CCC(=O)N1C[C@H](C)[C@H](OC)CN(C)C(=O)c2cc(NC(=O)NC(C)C)ccc2OC[C@@H]1C | nt | nt | 2 | nt | nt | nt | nt
CC/C(C)=N/Nc1nc2c(c(=O)[nH]c(=O)n2C)n1CCc1ccccc1 | 14 | 3 | 17 | 1 | 15 | nt | nt
O=C1c2c(O)ccc(O)c2C(=O)c2c(NCCNCCO)ccc(NCCNCCO)c21 | 72* | 11 | 65* | -7 | 33*! | 59* | 37*
CCCn1c(=N)n(CC(=O)c2ccco2)c2ccccc21 | 0 | 2 | -1 | -2 | 9 | nt | nt
CCNc1ccccc(C(=O)/C=C/c2ccc3c(c2)OCO3)c1=O | 36* | 16 | 16 | 7 | 41* | 19 | 22
Nc1nnnn1CC(=O)N/N=C/c1cccs1 | 5 | -3 | -8 | -4 | -12 | nt | nt
O=C(CSc1nc2ccccc2o1)N/N=C/c1ccc(O)c(O)c1 | 37* | 16 | 21 | 13 | 34* | 66* | 29
C[C@H]1CN([C@@H](C)CO)C(=O)c2cc(NC(=O)Nc3ccc(F)cc3)ccc2O[C@H]1CN(C)S(=O)(=O)c1ccc(F)cc1 | nt | nt | -6 | nt | nt | nt | nt
Cc1ccc(OCc2nc(-c3ccccn3)n[nH]2)cc1 | 9 | 3 | nt | 4 | -2 | nt | nt
C[C@H]1CN([C@@H](C)CO)C(=O)c2c(c3ccccc3n2C)-c2ccccc2CO[C@H]1CN(C)S(=O)(=O)c1cn(C)cn1 | nt | nt | 2 | nt | nt | nt | nt
COc1ccc(CCn2c(O)cc3nn(-c4nc5ccccc5s4)c(=O)c-3c2C)cc1 | 42* | 2 | 6 | 1 | 37* | 88* | 17
c1ccc(Nc2nc(NCc3ccco3)c3ccccc3n2)cc1 | -28 | 8 | 17 | -10 | 21 | nt | nt
Cc1ccccc1OCC(=O)Nc1ccncc1 | -1 | 9 | 3 | 13 | -1 | nt | nt
O=C(O)COc1ccccc1C(Nc1ccccn1)c1cc(Cl)c2cccnc2c1O (stereo unspecified) | 74* | 12 | 0 | 5 | 33* | 84* | 24
C[C@@H]1CCCCO[C@@H](CN(C)Cc2ccc(C(=O)O)cc2)[C@@H](C)CN([C@H](C)CO)C(=O)c2cc(NS(=O)(=O)c3ccccc3)ccc2O1 | nt | nt | -12 | nt | nt | nt | nt
O=C(c1cc(O)c(O)c([N+](=O)[O-])c1)c1ccccc1F | 48* | 14 | 1 | -2 | 37* | 63* | 32*
Cc1ccc(C2=C(O)C(=O)C(c3ccc(C)cc3)=C(O)C2=O)cc1 | 85* | 17 | 5 | 8 | 46* | 98* | 60*
SMILES | HTRA1 inh | SIAE inh | ARNT-TACC3 inh | TCR-CD3 inh | mABHD4 FP | HTRA1 inh conf | ABHD4 confirm | others
CCCC(=O)Nc1ccc2c(c1)C(=O)N(C)[C@@H]1CC[C@H](CC(=O)N3CCc4ccccc4C3)O[C@H]1CO2 | nt | nt | 2 | nt | nt | nt | nt
Oc1cc(CNC2CCCCC2)c(O)cc1CNC1CCCCC1 | 48* | 3 | 7 | 6 | 38* | 64* | 56*
O=C(NCc1ccccc1)c1ccc2nc(-c3ccco3)c(-c3ccco3)nc2c1 | 63* | 34* | 4 | 22* | 54* | 22 | 38* | BSA probe FL=-10;TCR-CD3 inh conf=24*
Cn1c2ccccc2c2ccc3c(c21)C(=O)C=CC3=O | 40* | -2 | 5 | 8 | 42* | 63* | 72*
Cc1coc2c1C(=O)C(=O)c1c-2ccc2c1CCCC2(C)C | 67* | 13 | 2 | 123* | 49* | 66* | 58* | BSA probe FL=-1;TCR-CD3 inh conf=1
Cc1ccc2nc(/C(C#N)=C/c3ccc(O)c(O)c3)[nH]c2c1 | 67* | 16 | 4 | 11 | 55* | 92* | 52*
Cc1cc(SCC(=O)N/N=C/c2ccc(O)c(O)c2)nc2ccccc12 | 78* | 3 | 10 | 26* | 35* | 74* | 31* | BSA probe FL=-10;TCR-CD3 inh conf=39*
Oc1cccc(/C=N/N=C/c2cccc(O)c2O)c1O | 36* | -12 | 7 | -4 | 36* | 45* | 19
Cc1noc(C)c1NC(=O)Nc1ccc2c(c1)C(=O)N([C@H](C)CO)C[C@H](C)[C@@H](CN(C)C(=O)NC(C)C)OCCCC[C@H](C)O2 | nt | nt | 11 | nt | nt | nt | nt
N#C/C(=C/c1ccc(O)c(O)c1)C(=O)NCc1ccc(Cl)cc1 | 81* | 5 | 0 | 4 | 51* | 87* | 37*
CCCn1nc([N+](=O)[O-])c(C(C#N)c2nc3ccccc3s2)c(Cl)c1=O (stereo unspecified) | 76* | 7 | 12 | -2 | 78* | 72* | 98*
COc1ccc(N2C3=C(CC4=C2CCCC4=O)C(=O)CCC3)cc1 | 76* | 14 | 1 | 2 | 59* | 68* | 16
O=C(NC(c1ccccc1)c1cc(Cl)c2cccnc2c1O)c1cccnc1 (stereo unspecified) | nt | -2 | nt | -7 | 6 | nt | nt
O=C(CCN1C(=O)/C(=C/c2ccccc2Cl)SC1=S)NNC(=O)c1ccccc1O | 55* | -2 | 0 | 43* | -2 | 70* | nt | BSA probe FL=3;TCR-CD3 inh conf=34*
CC1=Nc2cccc3cccc(c23)N1 | 42* | 12 | -6 | 39* | 26 | 18 | nt | BSA probe FL=45*;TCR-CD3 inh conf=23*
C/C=C/c1cccc(-c2nc(C(=O)NCc3ccc(OC)cc3)cc3c2[C@H](CCO)N([S@@](=O)C(C)(C)C)C3)c1 | nt | nt | -1 | nt | nt | nt | nt
